Calls of active or inactive are those of the source. The rule behind the calls is not given here.
How the values were obtained:
HCT-116 = experiment: Cytotoxicity against human HCT116 cells after 48 hrs by sulforhodamine B assay; format: functional; conditions: HCT-116, 48 h, read-out: LC50 (the source's name)
Summary of the method: (§1)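 NCI 60 human tumour cell line panel run to the NCI protocol. GI50, TGI and LC50 come from log concentration vs % growth inhibition curves for each cell line. Lines insensitive at the top concentration are reported with ">".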

SF-295 [1] = experiment: Cytotoxicity against human SF295 cells after 48 hrs by sulforhodamine B assay; format: functional; conditions: SF-295, 48 h, read-out: LC50 (the source's name); summary of the method: as §1
SNB-19 [2] = experiment: Cytotoxicity against human SNB19 cells after 48 hrs by sulforhodamine B assay; format: functional; conditions: SNB-19, 48 h, read-out: LC50 (the source's name); summary of the method: as §1
M14 = experiment: Cytotoxicity against human M14 cells after 48 hrs by sulforhodamine B assay; format: functional; conditions: M14, 48 h, read-out: LC50 (the source's name); summary of the method: as §1
SK-MEL-2 [3] = experiment: Cytotoxicity against human SK-MEL-2 cells after 48 hrs by sulforhodamine B assay; format: functional; conditions: SK-MEL-2, 48 h, read-out: LC50 (the source's name); summary of the method: as §1
UACC-62 = experiment: Cytotoxicity against human UACC62 cells after 48 hrs by sulforhodamine B assay; format: functional; conditions: UACC-62, 48 h, read-out: LC50 (the source's name)
OVCAR-4 = experiment: Cytotoxicity against human OVCAR4 cells after 48 hrs by sulforhodamine B assay; format: functional; conditions: OVCAR-4, 48 h, read-out: LC50 (the source's name); summary of the method: as §1
[4] = Cytotoxicity against human Hs 578T cells after 48 hrs by sulforhodamine B assay; format: functional; conditions: read-out: LC50 (the source's name); summary of the method: as §1
HOP-92 = experiment: Growth inhibition of human HOP92 cells assessed as cell growth at 10^-5 M after 48 hrs by sulforhodamine B assay; format: functional; conditions: HOP-92, 48 h, read-out: Activity
Summary of the method: (§2)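 NCI 60-cell panel single high-dose screen: compound applied at 10^-5 M for 48 h, endpoint by sulforhodamine B protein-binding dye. Values reported as growth percent of treated cells relative to untreated control cells.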

NCI-H226 = experiment: Growth inhibition of human NCI-H226 cells assessed as cell growth at 10^-5 M after 48 hrs by sulforhodamine B assay; format: functional; conditions: NCI-H226, 48 h, read-out: Activity
Summary of the method: (§3)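 NCI-60 single high-dose screen run under the NCI protocol. Cells were incubated with compound at 10^-5 M for 48 h. The end point was determined by sulforhodamine B protein staining. Results are reported as percent growth of treated cells relative to untreated control cells.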

SF-295 [5] = experiment: Growth inhibition of human SF295 cells assessed as cell growth at 10^-5 M after 48 hrs by sulforhodamine B assay; format: functional; conditions: SF-295, 48 h, read-out: Activity; summary of the method: as §3
SK-MEL-2 [6] = experiment: Growth inhibition of human SK-MEL-2 cells assessed as cell growth at 10^-5 M after 48 hrs by sulforhodamine B assay; format: functional; conditions: SK-MEL-2, 48 h, read-out: Activity; summary of the method: as §3
SK-MEL-28 = experiment: Growth inhibition of human SK-MEL-28 cells assessed as cell growth at 10^-5 M after 48 hrs by sulforhodamine B assay; format: functional; conditions: SK-MEL-28, 48 h, read-out: Activity; summary of the method: as §3
PC-3 = experiment: Growth inhibition of human PC3 cells assessed as cell growth at 10^-5 M after 48 hrs by sulforhodamine B assay; format: functional; conditions: PC-3, 48 h, read-out: Activity; summary of the method: as §3
OVCAR-5 = experiment: Growth inhibition of human OVCAR5 cells after 48 hrs by sulforhodamine B assay; format: functional; conditions: OVCAR-5, 48 h
Summary of the method: (§4)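 GI50, TGI and LC50 were derived from log concentration versus % growth inhibition curves for each cell line. GI50 is the concentration giving a 50% decrease in net cell growth. Insensitive lines are reported as greater than the highest concentration.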

SK-OV-3 = experiment: Growth inhibition of human SKOV3 cells after 48 hrs by sulforhodamine B assay; format: functional; conditions: SK-OV-3, 48 h
Summary of the method: (§5)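 NCI 60-cell panel five-dose assay. GI50, TGI and LC50 are derived from log concentration versus % growth inhibition curves. Cell lines insensitive at the top concentration are given a ">" prefix.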

ACHN = experiment: Growth inhibition of human ACHN cells after 48 hrs by sulforhodamine B assay; format: functional
Summary of the method: (§6)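 From log concentration versus % growth curves, GI50 (50% decrease in net growth), TGI (total growth inhibition) and LC50 (net 50% loss of initial cells) are derived for each line.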

CAKI-1 = experiment: Growth inhibition of human Caki1 cells after 48 hrs by sulforhodamine B assay; format: functional; conditions: CAKI-1, 48 h; summary of the method: as §6
RXF 393 = experiment: Growth inhibition of human RXF393 cells after 48 hrs by sulforhodamine B assay; format: functional; conditions: RXF 393, 48 h; summary of the method: as §4
UO-31 = experiment: Growth inhibition of human UO31 cells after 48 hrs by sulforhodamine B assay; format: functional; conditions: UO-31, 48 h; summary of the method: as §5
[7] = Growth inhibition of human Hs 578T cells after 48 hrs by sulforhodamine B assay; format: functional; summary of the method: as §6
BT-549 = experiment: Growth inhibition of human BT549 cells after 48 hrs by sulforhodamine B assay; format: functional; conditions: BT-549, 48 h; summary of the method: as §6
MOLT-4 [8] = experiment: Cytotoxicity against human MOLT4 cells after 48 hrs by sulforhodamine B assay; format: functional; conditions: MOLT-4, 48 h, read-out: LC50 (the source's name); summary of the method: as §1
EKVX = experiment: Cytotoxicity against human EKVX cells after 48 hrs by sulforhodamine B assay; format: functional; conditions: read-out: LC50 (the source's name); summary of the method: as §1
DU-145 = experiment: Growth inhibition of human DU145 cells assessed as cell growth at 10^-5 M after 48 hrs by sulforhodamine B assay; format: functional; conditions: DU-145, 48 h, read-out: Activity; summary of the method: as §2
[9] = Antibacterial activity against Pseudomonas antimicrobica assessed as zone of inhibition at 5 uL and 32 degC after 36 hrs by disk diffusion method; format: functional, Burkholderia gladioli
Summary of the method: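 Disc diffusion on AC agar, each strain spread evenly over the medium; test compounds given as 1% (w/v) DMSO solutions. Plates covered and incubated 36 h at 32 °C, then the diameter of the zone of inhibited growth measured in mm. Tetracycline served as antibacterial reference.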

[10] = Antifungal activity against Hyphopichia burtonii assessed as zone of inhibition at 5 uL and 28 degC after 36 hrs by disk diffusion method; format: functional
Summary of the method: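 Agar disc diffusion with the test compound applied as a 1% (w/v) DMSO solution. Yeasts were grown on AC agar and Aspergillus niger on potato dextrose broth agar, each strain spread evenly. Plates were covered and kept 36 h at 28 °C, and the inhibition zone diameter was read in mm. Clotrimazole served as reference.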

MOLT-4 [11] = experiment: Growth inhibition of human MOLT4 cells after 48 hrs by sulforhodamine B assay; format: functional; conditions: MOLT-4, 48 h; summary of the method: as §4
SR = experiment: Growth inhibition of human SR cells after 48 hrs by sulforhodamine B assay; format: functional; summary of the method: as §5
SNB-19 [12] = experiment: Growth inhibition of human SNB19 cells after 48 hrs by sulforhodamine B assay; format: functional; conditions: SNB-19, 48 h; summary of the method: as §5
SK-MEL-2 [13] = experiment: Growth inhibition of human SK-MEL-2 cells after 48 hrs by sulforhodamine B assay; format: functional; conditions: SK-MEL-2, 48 h; summary of the method: as §4

SMILES: CC(C)CCC[C@@H](C)[C@H]1CC[C@H]2C3=CCn4c(=O)ccc(=O)n4[C@@H]3CC[C@]12C
- CC50 (HCT-116): 0.594 µM
- CC50 (SF-295 [1]): 3.76 µM
- CC50 (SNB-19 [2]): 6.01 µM
- CC50 (M14): 3.32 µM
- CC50 (SK-MEL-2 [3]): 3.39 µM
- CC50 (UACC-62): 5.45 µM
- CC50 (OVCAR-4): 5.63 µM
- CC50 [4]: > 100 µM
- growth at 10 µM (HOP-92): -94%
- growth at 10 µM (NCI-H226): -91.8%
- growth at 10 µM (SF-295 [5]): -99.5%
- growth at 10 µM (SK-MEL-2 [6]): -93%
- growth at 10 µM (SK-MEL-28): -100%
- growth at 10 µM (PC-3): -85.5%
- GI50 (OVCAR-5): 1.05 µM
- TGI (OVCAR-5): 2.87 µM
- GI50 (SK-OV-3): 1.63 µM
- TGI (SK-OV-3): 2.99 µM
- GI50 (ACHN): 1.04 µM
- TGI (ACHN): 2.32 µM
- GI50 (CAKI-1): 0.179 µM
- TGI (CAKI-1): 0.577 µM
- GI50 (RXF 393): 0.952 µM
- TGI (RXF 393): 2.3 µM
- GI50 (UO-31): 0.237 µM
- TGI (UO-31): 1.15 µM
- GI50 [7]: 1.8 µM
- TGI [7]: 4.79 µM
- GI50 (BT-549): 0.312 µM
- TGI (BT-549): 0.876 µM
- CC50 (MOLT-4 [8]): > 100 µM
- CC50 (EKVX): 7.33 µM
- growth at 10 µM (DU-145): -93.7%
- diameter of the inhibition zone (DIZ) [9]: 8 mm
- inhibition zone (IZ) [10]: 10 mm
- GI50 (MOLT-4 [11]): 0.545 µM
- TGI (MOLT-4 [11]): 4.13 µM
- GI50 (SR): 0.137 µM
- TGI (SR): 0.758 µM
- GI50 (SNB-19 [12]): 1.52 µM
- TGI (SNB-19 [12]): 3.02 µM
- GI50 (SK-MEL-2 [13]): 0.286 µM
- TGI (SK-MEL-2 [13]): 0.774 µM

SMILES: CC(C)CCC[C@@H](C)[C@H]1CC[C@H]2C3=CC[C@@H]4C(=O)C=CC(=O)[C@@H]4[C@@H]3CC[C@]12C
- CC50 (HCT-116): > 3.91 µM
- CC50 (SF-295 [1]): > 100 µM
- CC50 (SNB-19 [2]): > 100 µM
- CC50 (M14): > 100 µM
- CC50 (SK-MEL-2 [3]): > 100 µM
- CC50 (UACC-62): > 100 µM
- CC50 (OVCAR-4): > 2.65 µM
- CC50 [4]: > 100 µM
- growth at 10 µM (HOP-92): -28.9%
- growth at 10 µM (NCI-H226): 42%
- growth at 10 µM (SF-295 [5]): -25.6%
- growth at 10 µM (SK-MEL-2 [6]): 41.9%
- growth at 10 µM (SK-MEL-28): -48.5%
- growth at 10 µM (PC-3): 9.01%
- GI50 (OVCAR-5): 0.212 µM
- TGI (OVCAR-5): > 100 µM
- GI50 (SK-OV-3): 0.688 µM
- GI50 (ACHN): 0.162 µM
- TGI (ACHN): 1.35 µM
- GI50 (CAKI-1): 0.279 µM
- TGI (CAKI-1): 0.633 µM
- GI50 (RXF 393): 0.201 µM
- TGI (RXF 393): 0.995 µM
- GI50 (UO-31): 0.072 µM
- TGI (UO-31): 0.359 µM
- GI50 [7]: 0.817 µM
- TGI [7]: > 100 µM
- GI50 (BT-549): 0.427 µM
- TGI (BT-549): 2.55 µM
- CC50 (MOLT-4 [8]): > 100 µM
- CC50 (EKVX): > 100 µM
- growth at 10 µM (DU-145): 26.6%
- diameter of the inhibition zone (DIZ) [10]: inactive
- GI50 (MOLT-4 [11]): 0.312 µM
- TGI (MOLT-4 [11]): > 100 µM
- GI50 (SR): 0.207 µM
- TGI (SR): > 100 µM
- GI50 (SNB-19 [12]): 0.654 µM
- TGI (SNB-19 [12]): > 100 µM
- GI50 (SK-MEL-2 [13]): 3.37 µM
- TGI (SK-MEL-2 [13]): > 100 µM

SMILES: CC(C)CCC[C@@H](C)[C@H]1CC[C@H]2[C@@H]3CCN4C(=O)CCC(=O)N4[C@@H]3CC[C@]12C
- growth at 10 µM (HOP-92): 77.5%
- growth at 10 µM (NCI-H226): 90.3%
- growth at 10 µM (SF-295 [5]): 88.6%
- growth at 10 µM (SK-MEL-2 [6]): 114%
- growth at 10 µM (SK-MEL-28): 76.4%
- growth at 10 µM (PC-3): 70.5%
- growth at 10 µM (DU-145): 100%
- diameter of the inhibition zone (DIZ) [9]: 12 mm
- inhibition zone (IZ) [10]: 15 mm

— ChEMBL document CHEMBL1806372, “Cytotoxic ring A-modified steroid analogues derived from Grundmann's ketone” (Eur J Med Chem, 2011)
